ChEMBL document CHEMBL3608263, “Identification and optimisation of 4,5-dihydrobenzo[1,2-d:3,4-d]bisthiazole and 4,5-dihydrothiazolo[4,5-h]quinazoline series of selective phosphatidylinositol-3 kinase alpha inhibitors” (Bioorg Med Chem Lett, 2015)
In brackets after ≈: the same amount, converted by molar mass.

Experiments:
[1] = Volume of distribution at steady state in Sprague-Dawley rat at 1 mg/kg, iv and 3 mg/kg, po; assay type: ADME, organism-based; settings: in vivo, read-out: Vdss
In short: (§1)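 Female Sprague-Dawley rats, conscious, permanently cannulated, with free access to food. Dosed 1.0 mg kg-1 intravenously and 3.0 mg kg-1 orally. Blood levels sampled from 5 minutes to 48 h post dose.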

Rattus norvegicus [2] = test: Dose normalized AUC in Sprague-Dawley rat at 1 mg/kg, iv; assay type: ADME, organism-based; settings: in vivo; in short: as §1
Rattus norvegicus [3] = test: Dose normalized AUC in Sprague-Dawley rat at 3 mg/kg, po; assay type: ADME, organism-based; settings: in vivo; in short: as §1
[4] = Oral bioavailability in Sprague-Dawley rat at 3 mg/kg; assay type: ADME, organism-based; settings: in vivo; in short: as §1
[5] = Permeability across apical to basolateral side in human Caco2 cells; assay type: ADME, cell-based; settings: Caco-2, read-out: permeability
[6] = Permeability across basolateral to apical side in human Caco2 cells; assay type: ADME, cell-based; settings: Caco-2, read-out: permeability
[7] = Solubility of the compound at pH 6.8 by high throughput equilibrium method; assay type: physicochemical; settings: buffer
[8] = Plasma concentration in athymic nude mouse xenografted with Rat1-myr-p110alpha tumor at 50 mg/kg, po measured up to 8 hrs; assay type: ADME, organism-based
In short: (§2)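 Female athymic mice bearing subcutaneous Rat1-myr-p110α xenografts were given one oral dose of 50 mg kg-1, as suspension or solution. At set time points, groups of n = 4 were sacrificed. Tumors were flash-frozen, pulverized and analysed by Western blot for Ser473 p-Akt. Compound was quantified in plasma in parallel.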

Plasma = test: Drug uptake in plasma of athymic nude mouse xenografted with Rat1-myr-p110alpha tumor at 50 mg/kg, po measured at 8 hrs; assay type: ADME, organism-based; settings: in vivo; in short: as §2
[9] = Plasma concentration in athymic nude mouse xenografted with Rat1-myr-p110alpha tumor at 50 mg/kg, po measured after 16 hrs; assay type: ADME, organism-based; in short: as §2

SMILES	Vd [1] [L/kg]	AUC/dose (Rattus norvegicus [2]) [nmol·h/L]	AUC/dose (Rattus norvegicus [3]) [nmol·h/L]	bioavailability [4] [%]	Papp A→B [5] [×10⁻⁶ cm/s]	Papp B→A [6] [×10⁻⁶ cm/s]	solubility thermodynamic [7] [µM]	other results
Cc1nc(NC(=O)N2CCC[C@H]2C(N)=O)sc1-c1ccnc(C(C)(C)C)n1	1.3	1128	199	18	–	–	–	–
Cc1nc(NC(=O)N2CCC[C@H]2C(N)=O)sc1-c1csc(C(C)(C)C)n1	2	561	70	2	12.3	15.6	–	–
NC(=O)[C@@H]1CCCN1C(=O)Nc1nc2c(s1)-c1nc(CC3CC3)sc1CC2	–	–	–	–	–	–	55 (≈ 22.2 µg/mL)	–
CC(C)(C)c1ncc2c(n1)-c1sc(NC(=O)N3CCC[C@H]3C(N)=O)nc1CC2	–	–	–	–	–	–	125 (≈ 50.1 µg/mL)	–
CC(C)(C)c1ncc2c(n1)-c1sc(NC(=O)N3CCC[C@@]3(C)C(N)=O)nc1CC2	–	–	–	–	3.4	25.5	60 (≈ 24.9 µg/mL)	–
CC(C)(C)c1ncc2c(n1)-c1sc(NC(=O)N3CC[C@@H]4C[C@@]43C(N)=O)nc1CC2	0.6	16472	13599	83	–	–	51 (≈ 21 µg/mL)	Drug uptake (Plasma): Active; concentration at 16 h [9]: 1000 nM
C[C@@H]1CCN(C(=O)Nc2nc3c(s2)-c2nc(C(C)(C)C(F)(F)F)ncc2CC3)[C@@H]1C(N)=O	–	–	–	–	–	–	9 (≈ 4.22 µg/mL)	–
CN(C)C[C@@]1(C(N)=O)CCCN1C(=O)Nc1nc2c(s1)-c1nc(C(C)(C)C)ncc1CC2	3.2	1444	1116	77	5.2	15.8	> 1000	–
Cc1nc(NC(=O)N2CCC[C@H]2C(N)=O)sc1-c1ccnc(C(C)(C)C(F)(F)F)c1 [ALPELISIB]	–	–	–	–	3.8	18.3	–	–

Now from value to compound, other results behind:

Vd [1] [L/kg]	AUC/dose (Rattus norvegicus [2]) [nmol·h/L]	AUC/dose (Rattus norvegicus [3]) [nmol·h/L]	bioavailability [4] [%]	Papp A→B [5] [×10⁻⁶ cm/s]	Papp B→A [6] [×10⁻⁶ cm/s]	solubility thermodynamic [7] [µM]	SMILES	other results
0.4	4132	1585	39	–	–	65 (≈ 26.4 µg/mL)	CC(C)(C)c1nc2c(s1)CCc1nc(NC(=O)N3CCC[C@H]3C(N)=O)sc1-2	–
–	–	–	–	12.1	15.6	310 (≈ 130 µg/mL)	CC(C)(C)c1nc2c(s1)CCc1nc(NC(=O)N3CCC[C@@]3(C)C(N)=O)sc1-2	–
–	–	–	–	–	–	351 (≈ 147 µg/mL)	CC(C)(C)c1nc2c(s1)CCc1nc(NC(=O)N3CC[C@@H]4C[C@@]43C(N)=O)sc1-2	–
–	–	–	–	–	–	< 4	C[C@H]1CCN(C(=O)Nc2nc3c(s2)-c2nc(C(C)(C)C)sc2CC3)[C@@H]1C(N)=O	–
–	–	–	–	–	–	9 (≈ 3.78 µg/mL)	C[C@@H]1CCN(C(=O)Nc2nc3c(s2)-c2nc(C(C)(C)C)sc2CC3)[C@@H]1C(N)=O	–
–	–	–	–	–	–	14 (≈ 6.63 µg/mL)	C[C@@H]1CCN(C(=O)Nc2nc3c(s2)-c2nc(C(C)(C)C(F)(F)F)sc2CC3)[C@@H]1C(N)=O	concentration at 8 h [8]: > 1000 nM
24	956	531	56	0.76	6.87	–	CN(C)C[C@@H]1CCN(C(=O)Nc2nc3c(s2)-c2nc(C(C)(C)C)sc2CC3)[C@@H]1C(N)=O	–
0.5	5241	1874	36	3.4	21.7	71 (≈ 29.4 µg/mL)	C[C@@H]1CCN(C(=O)Nc2nc3c(s2)-c2nc(C(C)(C)C)ncc2CC3)[C@@H]1C(N)=O	–
–	–	–	–	–	–	276 (≈ 126 µg/mL)	CN(C)C[C@@H]1CCN(C(=O)Nc2nc3c(s2)-c2nc(C(C)(C)C)ncc2CC3)[C@@H]1C(N)=O	–
–	–	–	–	–	–	500 (≈ 222 µg/mL)	CN(C)[C@@H]1C[C@@H](C(N)=O)N(C(=O)Nc2nc3c(s2)-c2nc(C(C)(C)C)ncc2CC3)C1	–
